ChEMBL document CHEMBL1765039, “Geminal dialkyl derivatives of N-substituted pantothenamides: synthesis and antibacterial activity” (2011)
In brackets after ≈: the same amount, converted by molar mass.

Key:
Staphylococcus aureus [1] = test: Antibacterial activity against 10^6 CFU/ml methicillin or oxacillin-resistant Staphylococcus aureus ATCC 43300 after 18 hrs by NCCLS broth microdilution method; format: functional; conditions: ATCC 43300, 18 h
Procedure, shortened: (§1)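 Broth microdilution per NCCLS, in 96-well plates; strains grown on Trypticase soy media. Compounds dissolved in 10% (v/v) acetone in water, serially diluted to 0.5–256 µg/mL (10 levels, twofold). Wells inoculated with 10⁶ cfu/mL suspension, 37 °C for 18 h. MIC = lowest concentration with no visible growth, converted to µM by molecular weight; average of at least four separate experiments.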

Staphylococcus aureus [2] = test: Antibacterial activity against Staphylococcus aureus 29213 at 150 ug/ml after 24 hrs by agar diffusion method; format: functional; conditions: Staphylococcus aureus, 29213, 24 h; read-out: DIZ
Procedure, shortened: (§2)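 Agar diffusion per NCCLS. Mueller-Hinton agar plates were swab-inoculated and dried 5 min. Sterile 1 cm discs were loaded with compound solution and placed on the plates. Incubation was 24 h at 37 °C (A. baumannii, E. coli, K. pneumoniae, S. aureus) or 30 °C (B. subtilis). Read-out was inhibition zone diameter, with ampicillin as positive control.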

Klebsiella pneumoniae = test: Antibacterial activity against Klebsiella pneumoniae 13883 at 150 ug/ml after 24 hrs by agar diffusion method; format: functional; conditions: Klebsiella pneumoniae, 13883, 24 h, read-out: DIZ; procedure, shortened: as §2
Acinetobacter baumannii = test: Antibacterial activity against Acinetobacter baumannii 19606 at 150 ug/ml after 24 hrs by agar diffusion method; format: functional; conditions: Acinetobacter baumannii, 19606, 24 h, read-out: DIZ; procedure, shortened: as §2
Staphylococcus aureus [3] = test: Antibacterial activity against 10^6 CFU/ml oxacillin-susceptible Staphylococcus aureus ATCC 29213 after 18 hrs by NCCLS broth microdilution method; format: functional; conditions: ATCC 29213, 18 h; procedure, shortened: as §1
Escherichia coli = test: Activity of Escherichia coli pantothenate kinase
Procedure, shortened: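 E. coli PanK, expressed and purified, at 278 nM in 50 mM Tris-HCl pH 7.6. Mix: ATP 1.5 mM, NADH 0.3 mM, phosphoenolpyruvate 0.5 mM, MgCl₂ 10 mM, KCl 20 mM, pyruvate kinase and lactate dehydrogenase (5 units each). Started by adding substrate (10–160). ADP formation was coupled to NADH loss, read at 340 nm, 25 °C. Kinetic parameters came from a Michaelis–Menten fit.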

In the case of C=CCC(CO)(CC=C)[C@@H](O)C(=O)NCCC(=O)NCCCCC, the MIC (Staphylococcus aureus [1]) is reported as 376 µM (≈ 128 µg/mL), the zone of inhibition at 150 µg/mL (Staphylococcus aureus [2]) is reported as 16 mm and the zone of inhibition at 150 µg/mL (Klebsiella pneumoniae) is reported as less than 11 mm. For the same molecule, the zone of inhibition at 150 µg/mL (Acinetobacter baumannii) was less than 11 mm and the MIC (Staphylococcus aureus [3]) was 376 µM (≈ 128 µg/mL).

In the case of CCCCCNC(=O)CCNC(=O)[C@H](O)[C@@](C)(CO)CC(C)C, the MIC (Staphylococcus aureus [1]) is reported as 51 µM (≈ 16.9 µg/mL), the zone of inhibition at 150 µg/mL (Staphylococcus aureus [2]) is reported as 16 mm and the zone of inhibition at 150 µg/mL (Klebsiella pneumoniae) is reported as less than 11 mm. It also gave a zone of inhibition at 150 µg/mL (Acinetobacter baumannii) of less than 11 mm and an MIC (Staphylococcus aureus [3]) of 101 µM (≈ 33.4 µg/mL).

CCCCCNC(=O)CCNC(=O)[C@H](O)[C@@](C)(CO)CC1CCC1 showed an MIC (Staphylococcus aureus [1]) of 374 µM (≈ 128 µg/mL), a zone of inhibition at 150 µg/mL (Staphylococcus aureus [2]) of 16 mm and a zone of inhibition at 150 µg/mL (Klebsiella pneumoniae) of less than 11 mm. The zone of inhibition at 150 µg/mL (Acinetobacter baumannii) was less than 11 mm and the MIC (Staphylococcus aureus [3]) was 374 µM (≈ 128 µg/mL).

For CCCCCNC(=O)CCNC(=O)[C@H](O)C(C)(C)CO, the MIC (Staphylococcus aureus [1]) was 7 µM (≈ 2.02 µg/mL), the zone of inhibition at 150 µg/mL (Staphylococcus aureus [2]) was 16 mm and the zone of inhibition at 150 µg/mL (Klebsiella pneumoniae) was less than 11 mm. It also gave a zone of inhibition at 150 µg/mL (Acinetobacter baumannii) of less than 11 mm and an MIC (Staphylococcus aureus [3]) of 7 µM (≈ 2.02 µg/mL).

CCCCCNC(=O)CCNC(=O)[C@H](O)[C@](C)(CC)CO was tested, and the MIC (Staphylococcus aureus [1]) was 7 µM (≈ 2.12 µg/mL), the zone of inhibition at 150 µg/mL (Staphylococcus aureus [2]) was 16 mm and the zone of inhibition at 150 µg/mL (Klebsiella pneumoniae) was less than 11 mm. For the same molecule, the zone of inhibition at 150 µg/mL (Acinetobacter baumannii) was less than 11 mm and the MIC (Staphylococcus aureus [3]) was 7 µM (≈ 2.12 µg/mL).

CCCCCNC(=O)CCNC(=O)[C@H](O)[C@@](C)(CO)CC1CC1 was tested, and the MIC (Staphylococcus aureus [1]) was 24 µM (≈ 7.88 µg/mL), the zone of inhibition at 150 µg/mL (Staphylococcus aureus [2]) was 16 mm and the zone of inhibition at 150 µg/mL (Klebsiella pneumoniae) was less than 11 mm. For the same molecule, the zone of inhibition at 150 µg/mL (Acinetobacter baumannii) was less than 11 mm and the MIC (Staphylococcus aureus [3]) was 24 µM (≈ 7.88 µg/mL).

C=CC[C@](C)(CO)[C@@H](O)C(=O)NCCC(=O)NCCCCCCCCC was tested, and the MIC (Staphylococcus aureus [1]) was 1 µM (≈ 0.371 µg/mL), the zone of inhibition at 150 µg/mL (Staphylococcus aureus [2]) was 16 mm and the zone of inhibition at 150 µg/mL (Klebsiella pneumoniae) was less than 11 mm. For the same molecule, the zone of inhibition at 150 µg/mL (Acinetobacter baumannii) was less than 11 mm and the MIC (Staphylococcus aureus [3]) was 1 µM (≈ 0.371 µg/mL).

For CCCCCNC(=O)CCNC(=O)[C@H](O)[C@@](C)(CO)CCC, the MIC (Staphylococcus aureus [1]) was 13 µM (≈ 4.11 µg/mL), the zone of inhibition at 150 µg/mL (Staphylococcus aureus [2]) was 16 mm and the zone of inhibition at 150 µg/mL (Klebsiella pneumoniae) was less than 11 mm. For the same molecule, the zone of inhibition at 150 µg/mL (Acinetobacter baumannii) was less than 11 mm and the MIC (Staphylococcus aureus [3]) was 13 µM (≈ 4.11 µg/mL).

Molecule CCCCCNC(=O)CCNC(=O)[C@H](O)C(CO)(CCC)CCC has an MIC (Staphylococcus aureus [1]) greater than 744 µM, a zone of inhibition at 150 µg/mL (Staphylococcus aureus [2]) of 16 mm and a zone of inhibition at 150 µg/mL (Klebsiella pneumoniae) of less than 11 mm. For the same molecule, the zone of inhibition at 150 µg/mL (Acinetobacter baumannii) was less than 11 mm and the MIC (Staphylococcus aureus [3]) was greater than 744 µM.

For C=CC[C@](C)(CO)[C@@H](O)C(=O)NCCC(=O)NCCCCC, the Km (Escherichia coli) was 534 µM, the kcat (Escherichia coli) was 0.87 s⁻¹ and the MIC (Staphylococcus aureus [1]) was 3.2 µM (≈ 1.01 µg/mL). The zone of inhibition at 150 µg/mL (Staphylococcus aureus [2]) was 16 mm, the zone of inhibition at 150 µg/mL (Klebsiella pneumoniae) was less than 11 mm and the zone of inhibition at 150 µg/mL (Acinetobacter baumannii) was less than 11 mm. The MIC (Staphylococcus aureus [3]) was 3.2 µM (≈ 1.01 µg/mL).

For CCCCCC[C@](C)(CO)[C@@H](O)C(=O)NCCC(=O)NCCCCC, the MIC (Staphylococcus aureus [1]) was greater than 715 µM, the zone of inhibition at 150 µg/mL (Staphylococcus aureus [2]) was 16 mm and the zone of inhibition at 150 µg/mL (Klebsiella pneumoniae) was less than 11 mm. It also gave a zone of inhibition at 150 µg/mL (Acinetobacter baumannii) of less than 11 mm and an MIC (Staphylococcus aureus [3]) greater than 715 µM.

With CCCCCCCCCNC(=O)CCNC(=O)[C@H](O)C(C)(C)CO the MIC (Staphylococcus aureus [1]) was 0.4 µM (≈ 0.138 µg/mL), the zone of inhibition at 150 µg/mL (Staphylococcus aureus [2]) was 16 mm and the zone of inhibition at 150 µg/mL (Klebsiella pneumoniae) was less than 11 mm. The zone of inhibition at 150 µg/mL (Acinetobacter baumannii) was less than 11 mm and the MIC (Staphylococcus aureus [3]) was 0.4 µM (≈ 0.138 µg/mL).

CCCCCNC(=O)CCNC(=O)[C@H](O)[C@@](C)(CO)Cc1ccccc1 gave an MIC (Staphylococcus aureus [1]) greater than 703 µM, a zone of inhibition at 150 µg/mL (Staphylococcus aureus [2]) of 16 mm and a zone of inhibition at 150 µg/mL (Klebsiella pneumoniae) of less than 11 mm. For the same molecule, the zone of inhibition at 150 µg/mL (Acinetobacter baumannii) was less than 11 mm and the MIC (Staphylococcus aureus [3]) was greater than 703 µM.
